In brackets after ≈: the same amount, converted by molar mass. Activity calls are given as the source filed them. The calls are words filed in the database; no cut-off is given here.
Columns and labels:
[1] = tested on: MCF7; assay: Cytotoxicity against human MCF7 cells after 48 hrs by sulforhodamine B assay; format: functional; conditions: MCF7, 48 h
How it was run: (§1)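 Tested at NIH-NCI against the 60 human tumor cell line panel. Each line was exposed to at least five concentrations for 48 h. Growth and survival were read by the sulforhodamine test.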

[2] = tested on: SK-MEL-2; assay: Cytotoxicity against human SK-MEL-2 cells after 48 hrs by sulforhodamine B assay; format: functional; conditions: SK-MEL-2, 48 h; how it was run: as §1
[3] = tested on: RPMI-8226; assay: Cytotoxicity against human RPMI8226 cells after 48 hrs by sulforhodamine B assay; format: functional; conditions: RPMI-8226, 48 h; how it was run: as §1
[4] = tested on: K562; assay: Cytotoxicity against human K562 cells by MTT assay; format: functional, cell-based
[5] = tested on: CCRF-CEM; assay: Cytotoxicity against human CCRF-CEM cells after 48 hrs by sulforhodamine B assay; format: functional; how it was run: as §1
[6] = tested on: IGROV-1; assay: Cytotoxicity against human IGROV1 cells after 48 hrs by sulforhodamine B assay; format: functional; conditions: IGROV-1, 48 h; how it was run: as §1
[7] = Cytotoxicity against human Fem-X cells assessed as decrease in total cellular protein by kenacid blue R binding method; format: functional, cell-based
[8] = tested on: Escherichia coli; assay: Antibacterial activity against Escherichia coli ATCC 35218 by serial dilution method; format: functional
[9] = tested on: Human immunodeficiency virus; assay: Antiviral activity against HIV infected in human T4 lymphocytes assessed as protection from HIV-induced cytopathogenicity at 2 uM; format: functional
[10] = Cytotoxicity against human colon cancer cells after 48 hrs by sulforhodamine B assay; format: functional; conditions: Cancer cell lines; how it was run: as §1
[11] = tested on: Staphylococcus aureus; assay: Antibacterial activity against Staphylococcus aureus ATCC 25923 by serial dilution method; format: functional
[12] = Cytotoxicity against human prostate cancer cells after 48 hrs by sulforhodamine B assay; format: functional; conditions: Cancer cell lines; how it was run: as §1
[13] = tested on: MDA-MB-435; assay: Cytotoxicity against human MDA-MB-435 cells after 48 hrs by sulforhodamine B assay; format: functional; conditions: MDA-MB-435, 48 h; how it was run: as §1
[14] = tested on: K562; assay: Cytotoxicity against human K562 cells after 48 hrs by sulforhodamine B assay; format: functional; conditions: K562, 48 h; how it was run: as §1
[15] = tested on: T47D; assay: Cytotoxicity against human T47D cells after 48 hrs by sulforhodamine B assay; format: functional; how it was run: as §1
[16] = tested on: HOP-92; assay: Cytotoxicity against human HOP92 cells after 48 hrs by sulforhodamine B assay; format: functional; conditions: HOP-92, 48 h; how it was run: as §1
[17] = tested on: PBMC; assay: Cytotoxicity against human PBMC cells by MTT assay; format: cell-based
[18] = tested on: Artemia salina; assay: Toxicity against freshly hatched nauplii of brine shrimp after 24 hrs; format: organism-based; conditions: in vivo
[19] = tested on: RXF 393; assay: Cytotoxicity against human RXF393 cells after 48 hrs by sulforhodamine B assay; format: functional; conditions: RXF 393, 48 h; how it was run: as §1
[20] = tested on: MOLT-4; assay: Cytotoxicity against human MOLT4 cells after 48 hrs by sulforhodamine B assay; format: functional; conditions: MOLT-4, 48 h; how it was run: as §1
[21] = tested on: HeLa; assay: Cytotoxicity against human HeLa cells assessed as decrease in total cellular protein by kenacid blue R binding method; format: functional, cell-based
[22] = Cytotoxicity against human T4 lymphocytes
[23] = tested on: LOX IMVI; assay: Cytotoxicity against human LOXIMVI cells after 48 hrs by sulforhodamine B assay; format: functional; how it was run: as §1
[24] = tested on: NCI-H23; assay: Cytotoxicity against human NCI-H23 cells after 48 hrs by sulforhodamine B assay; format: functional; conditions: NCI-H23, 48 h; how it was run: as §1
[25] = tested on: PBMC; assay: Cytotoxicity against human phytohemagglutininin-stimulated PBMC cells assessed as growth inhibition by MTT assay; format: cell-based
[26] = Cytotoxicity against human CNS cancer cells after 48 hrs by sulforhodamine B assay; format: functional; conditions: Cancer cell lines; how it was run: as §1

Compound	IC50 [4] [µM]	IC50 [7] [µM]	MIC [8]	MIC [11]	IC50 [17] [µM]	LC50 [18] [ppm]	IC50 [21] [µM]	IC50 [25] [µM]	other results
CC1=CCC[C@H]2[C@](C)(CC3=CC(=O)C(Sc4ccccc4)=CC3=O)[C@@H](C)CC[C@]12C	15.2	42.5	inactive	12.5 µg/mL (≈ 29.7 µM)	9.9	30.21	45	11.2	GI50 [1]: 22.4 µM; GI50 [2]: 20 µM; GI50 [3]: 20.4 µM; GI50 [5]: 3.89 µM; GI50 [6]: 16.2 µM; Activity [9]: 12.5%; GI50 [10]: > 10 µM; GI50 [12]: > 10 µM; GI50 [13]: 17 µM; GI50 [14]: 19.5 µM; GI50 [15]: 20.4 µM; GI50 [16]: 17 µM; GI50 [19]: 16.2 µM; GI50 [20]: 2.57 µM; Activity [22]: Toxic; GI50 [23]: 13.5 µM; GI50 [24]: 14.8 µM; GI50 [26]: > 10 µM
CC1=CCC[C@H]2[C@](C)(CC3=CC(=O)C(SC(C)(C)C)=CC3=O)[C@@H](C)CC[C@]12C	25.7	38	inactive	50 µg/mL (≈ 125 µM)	21.7	0.89	37	20.8	
COC1=CC(=O)C=C(C[C@]2(C)[C@@H](C)CC[C@]3(C)C(C)=CCC[C@@H]23)C1=O	2.1	9.8	50 µg/mL (≈ 146 µM)	25 µg/mL (≈ 73 µM)	5.9	0.02	13.3	5.5	
CCCSC1=CC(=O)C(C[C@]2(C)[C@@H](C)CC[C@]3(C)C(C)=CCC[C@@H]23)=CC1=O	45.5	89.5	inactive	50 µg/mL (≈ 129 µM)		0.2	97		
CC1=CCC[C@H]2[C@](C)(Cc3cc(O)ccc3O)[C@@H](C)CC[C@]12C [AVAROL]	7.3	21.7	inactive	12.5 µg/mL (≈ 39.7 µM)	3	0.18	19.7	3.2	
CCCCSC1=CC(=O)C(C[C@]2(C)[C@@H](C)CC[C@]3(C)C(C)=CCC[C@@H]23)=CC1=O	12.5	24.4	inactive	25 µg/mL (≈ 62.4 µM)		0.92	25.1		
CC1=CCC[C@H]2[C@](C)(CC3=CC(=O)C4=C(SCCS4)C3=O)[C@@H](C)CC[C@]12C	91	75	100 µg/mL (≈ 248 µM)	inactive		2045	> 100		GI50 [1]: 20.4 µM; GI50 [2]: 1.7 µM; GI50 [3]: 14.1 µM; GI50 [5]: 11 µM; GI50 [6]: 32.4 µM; GI50 [10]: > 10 µM; GI50 [12]: > 10 µM; GI50 [13]: 8.13 µM; GI50 [14]: 20 µM; GI50 [15]: > 100 µM; GI50 [16]: 31.6 µM; GI50 [19]: 18.6 µM; GI50 [20]: 21.4 µM; GI50 [23]: 11.2 µM; GI50 [24]: 13.2 µM; GI50 [26]: > 10 µM
CC1CCC[C@H]2[C@](C)(CC3=CC(=O)C(Cl)=CC3=O)[C@@H](C)CC[C@]12C (stereo not given in full)	11.2	32.2	25 µg/mL (≈ 71.7 µM)	50 µg/mL (≈ 143 µM)		0.65	34.1		
